Assays:
[1] = Lethal effect was determined in mice; assay type: ADME, organism-based; conditions: mouse, in vivo
Outline: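 Male CFLP (Swiss) mice, 18–22 g, dosed sc. Vehicle was physiological saline, with Tween-80 added for some compounds in this determination; controls received the solvent. LD50 in mg/kg determined.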

Mus musculus [2] = experiment: Inhibition of tetrabenazine ptosis in mice (sc).; assay type: functional
Mus musculus [3] = organism: Mus musculus; experiment: Amphetamine induced motility in mice; assay type: functional
[4] = biological target: Sodium-dependent dopamine transporter (Rattus norvegicus) (UniProt P23977); experiment: Inhibitory activity against inducing stereotypy in rats; assay type: functional
Outline: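 Male CFY (Sprague-Dawley) rats. Animals showing stereotypy were placed in an activity meter. Doses giving 5 times control motility were determined. Minimum effective dose, sc.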

Mus musculus [5] = experiment: Dose influencing (+/-) the spontaneous motility in mice, administered intraperitoneally (ip); assay type: functional
Outline: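 CFLP male mice, 10/group. Spontaneous motility recorded in a circuit-closing apparatus, no amphetamine. Compounds given 15 or 30 min before testing. Vehicle controls. Minimum dose raising (+) or lowering (−) motility, ip.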

Felis catus [6] = organism: Felis catus; experiment: Compound was tested for potentiating the dopamine-induced hypotension in cats.; assay type: functional
Mus musculus [7] = experiment: Inhibitory activity against tetrabenazine catalepsy in mice (sc); assay type: functional
Mus musculus [8] = organism: Mus musculus; experiment: Inhibitory activity against reserpine hypothermia in mice.; assay type: functional
Outline: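 Mice (male CFLP, 18–22 g, 10/group) given reserpine 1 mg/kg ip 3 h before testing. Rectal temperature read with a thermistor probe. Compounds given sc 15 or 30 min before testing. Minimum effective dose.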

Felis catus [9] = organism: Felis catus; experiment: Compound was tested for potentiating the dopamine-induced hypotension in cats; assay type: functional
[10] = biological target: Sodium-dependent dopamine transporter (Mus musculus) (UniProt Q61327); experiment: Compound was evaluated for the inhibitory activity against Haloperidol catalepsy in mice; assay type: functional
Outline: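 Male CFLP (Swiss) mice, 18–22 g, 10/group. Haloperidol 5 mg/kg ip, 60 min. Catalepsy tested on a vertical grid. Compounds given sc 15 or 30 min before testing, in saline or the listed vehicles. Controls received the vehicle. ED50 with range.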

Mus musculus [11] = organism: Mus musculus; experiment: Compound was evaluated for the inhibitory activity against tetrabenazine catalepsy in mice; assay type: functional
Outline: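 Male CFLP (Swiss) mice, 18–22 g, 10/group. Tetrabenazine 25 mg/kg ip, 30 min before testing. Catalepsy scored on a vertical grid. Compounds given sc 15 or 30 min before testing. Controls received the vehicle. ED50 with range.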

Mus musculus [12] = organism: Mus musculus; experiment: Compound was evaluated for the inhibitory activity against Tetrabenazine ptosis in mice; assay type: functional
Outline: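 CFLP male mice, 18–22 g, 10/group. Tetrabenazine 35 mg/kg ip at −20 min. Ptosis rated by an observer blind to treatment. Compounds given sc 15 or 30 min beforehand. Controls received the vehicle. ED50 with range.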

Mus musculus [13] = experiment: Compound was evaluated for the dose influencing (+/-) the amphetamine induced motility in mice, administered intraperitoneally (ip); assay type: functional

Sequence of Sodium-dependent dopamine transporter (Mus musculus) (Q61327 whole entry): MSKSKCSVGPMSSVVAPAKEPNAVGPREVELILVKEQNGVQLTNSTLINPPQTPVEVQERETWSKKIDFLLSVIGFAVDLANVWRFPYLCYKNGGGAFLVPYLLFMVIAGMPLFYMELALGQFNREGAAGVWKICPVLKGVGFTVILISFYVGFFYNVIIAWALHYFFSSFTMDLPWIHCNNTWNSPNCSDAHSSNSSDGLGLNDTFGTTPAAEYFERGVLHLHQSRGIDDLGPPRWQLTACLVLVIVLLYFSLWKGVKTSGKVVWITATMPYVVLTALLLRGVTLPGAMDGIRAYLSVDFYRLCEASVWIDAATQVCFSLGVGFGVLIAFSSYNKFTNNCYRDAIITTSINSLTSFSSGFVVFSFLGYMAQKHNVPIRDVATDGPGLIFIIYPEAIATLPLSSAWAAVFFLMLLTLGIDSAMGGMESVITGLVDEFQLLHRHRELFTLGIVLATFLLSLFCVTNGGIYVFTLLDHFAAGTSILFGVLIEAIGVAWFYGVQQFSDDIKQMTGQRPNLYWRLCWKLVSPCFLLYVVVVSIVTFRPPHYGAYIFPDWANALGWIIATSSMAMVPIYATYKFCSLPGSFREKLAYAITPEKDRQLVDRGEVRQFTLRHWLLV
Sequence of Sodium-dependent dopamine transporter (Rattus norvegicus) (P23977 whole entry): as the sequence (Q61327 whole entry) above, with P21S, V57A, S194A, R600H, V619L counted along it

SMILES | LD50 [1] [mg/kg] | ED50 (Mus musculus [2]) [mg/kg] | EDmin (Mus musculus [3]) [mg/kg] | EDmin [4] [mg/kg] | EDmin (Mus musculus [5]) [mg/kg] | EDmin (Felis catus [6]) [mg/kg] | ED50 (Mus musculus [7]) [mg/kg] | EDmin (Mus musculus [8]) [mg/kg] | EDmin (Felis catus [9]) [mg/kg] | ED50 [10] [mg/kg] | ED50 (Mus musculus [11]) [mg/kg] | ED50 (Mus musculus [12]) [mg/kg] | EDmin (Mus musculus [13]) [mg/kg]
CCCCNC(=O)Nc1cccc2c1CN(C)CC2c1ccccc1 (stereo unspecified) | 430 | 23 | 80 | > 83 | 80 | 2 | ~40 | >40 |  |  |  |  | 
CCCCNCC(=O)Nc1cccc2c1CN(C)CC2c1ccc(Cl)cc1 (stereo unspecified) | 320 | 3.9 | >20 | 32.8 | >20 | 0.5 | 13.5 | 5 |  |  |  |  | 
CCCCNCC(=O)Nc1cccc2c1CN(C)CC2c1ccc(C)cc1 (stereo unspecified) | 320 | ~2.5 | >10 | 52.4 | 5 | 1 | 34 | 10 |  |  |  |  | 
CCCCNCCC(=O)Nc1cccc2c1CN(C)CC2c1ccccc1 (stereo unspecified) | 292 | 74 | >80 | > 83 | >80 | >5 | ~46 | >40 |  |  |  |  | 
CN1Cc2c(NC(=O)CN3CCOCC3)cccc2C(c2ccccc2)C1 (stereo unspecified) | 295 |  | 60 | 83 | 60 | 3 | 39 | 20 |  |  |  |  | 
CN1Cc2c(NC(=O)OCc3ccccc3)cccc2C(c2ccccc2)C1 (stereo unspecified) | > 1000 | 16 | 100 | 12 | 100 | >5 | ~15 | 20 |  |  |  |  | 
CCNCCC(=O)Nc1cccc2c1CN(C)CC2c1ccccc1 (stereo unspecified) | 720 | > 160 | >160 | 134 | 160 | 4 | > 200 | 200 |  |  |  |  | 
CCOC(=O)Nc1cccc2c1CN(C)CC2c1ccc(Cl)cc1 (stereo unspecified) | 830 | 0.6 | 20 | 5.2 | 3 | 0.5 | 4.8 | 10 |  |  |  |  | 
CCCCNC(=O)Nc1cccc2c1CN(C)CC2c1ccc(Cl)cc1 (stereo unspecified) | > 1000 | 15 | >30 | 134 | 15 | 3 | 44 | >100 |  |  |  |  | 
CN1Cc2c(NC(=O)CN3CCCCC3)cccc2C(c2ccccc2)C1 (stereo unspecified) | 520 |  | >60 | > 83 | >100 | 3.5 | ~65 | 20 |  |  |  |  | 
CN1Cc2c(N)cccc2C(c2ccccc2)C1 (stereo unspecified) [NOMIFENSINE] | 336 |  | >5 |  | 10 |  |  |  | 0.5 |  |  |  | 
CN1Cc2c(N)cccc2C(c2ccc(F)cc2)C1 (stereo unspecified) | 222 | 0.25 | 10 |  | 5 | 0.2 | ~3.6 | 2 |  |  |  |  | 
CC(C)NCCC(=O)Nc1cccc2c1CN(C)CC2c1ccccc1 (stereo unspecified) | 900 | ~125 | 160 | > 83 | 160 | 2 | 150 | 200 |  |  |  |  | 
CCOC(=O)Nc1cccc2c1CN(C)CC2c1ccc(F)cc1 (stereo unspecified) | 255 | 3.3 | 5 | 8 | 20 | 2 | 3.5 | 10 |  |  |  |  | 
CCNCC(=O)Nc1cccc2c1CN(C)CC2c1ccc(Cl)cc1 (stereo unspecified) | 325 | 6.4 | >20 | 32.8 | 20 | 0.5 | 24 | 5 |  |  |  |  | 
CCOC(=O)Nc1cccc2c1CN(C)CC2c1ccccc1 (stereo unspecified) | 71 | ~4 | 4 | > 12.8 | >8 |  | 3.2 | 2 |  |  |  |  | 

SMILES | LD50 [1] [mg/kg] | ED50 (Mus musculus [2]) [mg/kg] | EDmin (Mus musculus [3]) [mg/kg] | EDmin [4] [mg/kg] | EDmin (Mus musculus [5]) [mg/kg] | EDmin (Felis catus [6]) [mg/kg] | ED50 (Mus musculus [7]) [mg/kg] | EDmin (Mus musculus [8]) [mg/kg] | EDmin (Felis catus [9]) [mg/kg] | ED50 [10] [mg/kg] | ED50 (Mus musculus [11]) [mg/kg] | ED50 (Mus musculus [12]) [mg/kg] | EDmin (Mus musculus [13]) [mg/kg]
CCNCC(=O)Nc1cccc2c1CN(C)CC2c1ccc(C)cc1 (stereo unspecified) | 320 | 5.6 | >10 | > 83 | 10 | 1.5 | ~45 | 20 |  |  |  |  | 
CCCCNCC(=O)Nc1cccc2c1CN(C)CC2c1ccccc1 (stereo unspecified) | 240 |  | >30 | 32.8 | 15 | 2 | 32 | >40 |  |  |  |  | 
CN1Cc2c(N)cccc2C(c2ccc(Cl)cc2)C1 (stereo unspecified) | 240 | 1.1 | 5 |  | 10 |  | 1.6 | 2 |  |  |  |  | 
CCCCNC(=O)Nc1cccc2c1CN(C)CC2c1ccc(C)cc1 (stereo unspecified) | > 1200 | ~15 | 20 | 83 | 20 | >5 | 40 | 20 |  |  |  |  | 
CC(C)NCC(=O)Nc1cccc2c1CN(C)CC2c1ccccc1 (stereo unspecified) | 300 |  | >30 | > 52.4 | 30 | 1 | 14 | 20 |  |  |  |  | 
CCCNC(=O)Nc1cccc2c1CN(C)CC2c1ccccc1 (stereo unspecified) | 455 | > 80 | 80 | > 83 | >80 | 10 | > 80 | >60 |  |  |  |  | 
CN1Cc2c(NC(=O)CCl)cccc2C(c2ccccc2)C1 (stereo unspecified) | 94 |  | 10 | 8 | 20 | 1 |  | >30 |  | 10 | 10 | 3 | 
CN1Cc2c(NC(=O)CN3CCCC3)cccc2C(c2ccccc2)C1 (stereo unspecified) | 380 | ~25 | >120 | 52.4 | 120 | 3 | 39 | 50 |  |  |  |  | 
CCNCC(=O)Nc1cccc2c1CN(C)CC2c1ccccc1 (stereo unspecified) | 320 |  | >30 | 52.4 | >60 | 2 | 47 | 60 |  |  |  |  | 
CN1Cc2c(NC(=O)CCCl)cccc2C(c2ccccc2)C1 (stereo unspecified) | 89 |  | >15 | 20.5 | >30 | 1 |  | >30 |  | 19 | > 30 | 8.8 | 
CN1Cc2c(NC(=O)OCCCl)cccc2C(c2ccccc2)C1 (stereo unspecified) | 160 |  | 5 | > 20.5 | >20 | 2 |  | 20 |  | 11 | 9 | 2.5 | 
CC(C)c1ccc(C2CN(C)Cc3c(N)cccc32)cc1 (stereo unspecified) | 1100 | 68 | 80 |  | 80 | 2 | > 80 | 50 |  |  |  |  | 
CCNC(=O)Nc1cccc2c1CN(C)CC2c1ccccc1 (stereo unspecified) | 290 | 54 | 40 | > 83 | 80 | 6 | 80 | 40 |  |  |  |  | 
CCCCOC(=O)Nc1cccc2c1CN(C)CC2c1ccccc1 (stereo unspecified) | 180 | 2.6 | >5 | 20.5 | 5 | 2 | 4 | 20 |  |  |  |  | 
Cc1ccc(C2CN(C)Cc3c(N)cccc32)cc1 (stereo unspecified) | 800 | ~1.2 |  |  | 15 | 0.2 | 1.6 | 2 |  |  |  |  | 10

Reference: ChEMBL document CHEMBL1123304 (J Med Chem, 1986)
